These results are taken from ChEMBL document CHEMBL3259640 (J Med Chem, 2014).

Data set [1] concerns HeLa. As to the kind of experiment: Antiproliferative activity against human HeLa cells assessed as cell viability after 96 hrs by CellTiter96 assay. Format: functional, cell-based.
The nature of data set [2]: AUC in Sprague-Dawley rat at 2 mg/kg, iv compound formulated with 5% DMSO, 10% cremophor and 85% water by LC-MS/MS analysis. Format: ADME, organism-based. Set-up: dose 2 mg/kg, route intravenous. Conditions: plasma.
The nature of data set [3]: Oral bioavailability in Sprague-Dawley rat at 20 mg/kg compound formulated with 1% methylcellulose in water by LC-MS/MS analysis. Format: ADME, organism-based. Conditions: in vivo. Summed up:
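Male Sprague–Dawley rats, n = 3. Blood drawn by preimplanted catheter over 24 h; plasma separated at 4 °C and deproteinated with acetonitrile. Drug measured by LC–MS/MS; parameters obtained by noncompartmental analysis.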

Data set [4] is described as follows: Half life in rat liver microsomes at 1 uM by LC-MS/MS analysis. Format: ADME.
The subject of another data set is MDA-MB-231. As to the kind of experiment: Antitumor activity against human MDA-MB-231 cells xenografted in BALB/c nu/nu mouse assessed as tumor volume at 20 mg/kg, iv qd for 28 days relative to control. Format: functional. Summed up:
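Female BALB/c nu/nu mice, 5–8 weeks old, implanted subcutaneously in the right flank with 1 × 10⁷ MDA-MB-231 cells in matrigel. Dosing began at about 100 mm³ mean tumour volume; 5 mice/group. Arms: vehicle (5% DMSO, 10% Cremophor in water) IV once daily, 20 mg/kg IV once daily, or 150 mg/kg PO twice daily, for 28 days. Caliper volumes and body weight every 2 days; T/C on day 28.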

The target in data set [5] is T1, Kinetochore protein NDC80 homolog (Homo sapiens) (UniProt O14777).
T1 sequence (whole entry): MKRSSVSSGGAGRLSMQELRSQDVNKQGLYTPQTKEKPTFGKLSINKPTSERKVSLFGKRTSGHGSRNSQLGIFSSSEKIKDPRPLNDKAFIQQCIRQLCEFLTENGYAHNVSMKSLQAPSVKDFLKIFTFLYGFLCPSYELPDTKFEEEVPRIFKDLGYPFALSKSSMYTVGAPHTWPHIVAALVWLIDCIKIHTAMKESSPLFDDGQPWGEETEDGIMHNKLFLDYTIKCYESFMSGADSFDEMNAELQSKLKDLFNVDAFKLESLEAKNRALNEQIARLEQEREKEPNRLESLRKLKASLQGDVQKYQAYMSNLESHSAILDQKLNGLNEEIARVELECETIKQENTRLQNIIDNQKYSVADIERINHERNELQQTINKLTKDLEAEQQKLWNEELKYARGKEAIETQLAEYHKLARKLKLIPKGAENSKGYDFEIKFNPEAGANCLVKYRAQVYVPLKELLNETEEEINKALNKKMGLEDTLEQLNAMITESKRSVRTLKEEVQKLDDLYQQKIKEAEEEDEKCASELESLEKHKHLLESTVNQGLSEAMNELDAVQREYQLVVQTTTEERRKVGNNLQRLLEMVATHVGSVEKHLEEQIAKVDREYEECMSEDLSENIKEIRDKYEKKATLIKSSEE
As to the kind of experiment: Inhibition of Hec1/Nek2 interaction in human K562 cells assessed as reduction in coimmunoprecipitated Hec1 level at 100 nM after 16 hrs by co-immunoprecipitation assay. Format: cell-based.

Data set [6] deals with T1, Kinetochore protein NDC80 homolog (Homo sapiens). As to the kind of experiment: Inhibition of Hec1/Nek2 interaction in human K562 cells assessed as induction of Nek2 degradation after 24 hrs by western blot analysis. Format: cell-based. Summed up:
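K562 cells exposed to DMSO or to 10, 100 or 1000 nM for 24 h. Nek2 and Hec1 detected by western blot in SDS sample buffer lysates, with actin as loading control and ECL detection.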

The target is the same in data set [7]. As to the kind of experiment: Inhibition of Hec1/Nek2 interaction in human MDA-MB-468 cells assessed as reduction in Hec1 level at 100 nM by western blot analysis. Format: cell-based. Summed up: (§1)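 MDA-MB-468 cells treated with compound at 100 nM, with or without MG132 at 500 nM. Lysates made in SDS sample buffer, run on SDS-PAGE and blotted to PVDF. Primary antibodies applied in 3% BSA-TBST, with HRP secondaries and enhanced chemiluminescence detection for Hec1 and Nek2.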

The target is the same in data set [8]. As to the kind of experiment: Inhibition of Hec1/Nek2 interaction in human MDA-MB-468 cells assessed as induction of Nek2 degradation at 100 nM by western blot analysis. Format: cell-based. Summed up:
as §1

For data set [9] the target is unchanged. Put plainly: Inhibition of Hec1/Nek2 interaction in human K562 cells assessed as reduction in coimmunoprecipitated Hec1 level at 100 nM after 16 hrs by co-immunoprecipitation assay in presence of 500 nM proteasome inhibitor MG132. Format: cell-based.
The subject of data set [10] is MDA-MB-468. As to the kind of experiment: Induction of mitotic abnormalities in human MDA-MB-468 cells assessed as increase in proportion of cells displaying multipolar spindles after 48 hrs by immunofluorescent staining based microscopy. Format: functional, cell-based.
Data set [11] relates to HeLa. Put plainly: Induction of apoptosis in human HeLa cells assessed as increase in cleaved caspase-3 level at 1 uM after 24 to 48 hrs by western blot analysis. Format: functional, cell-based. The gist of the method:
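HeLa cells given 1.0 μM compound, DMSO, or paclitaxel 100 nM for 24 and 48 h. Lysates made in SDS sample buffer, run on SDS-PAGE and transferred to PVDF. Blots probed for cleaved caspase-3, cleaved PARP, Bcl-2, Mcl-1 and XIAP, with actin as loading control, and detected by HRP-linked ECL.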

The subject of a further data set is HCT-116. Put plainly: Growth inhibition of human HCT116 cells. Format: functional.
For data set [12], the system named is MDA-MB-468. As to the kind of experiment: Growth inhibition of human MDA-MB-468 cells. Format: functional.
Data set [13] in a line: Growth inhibition of human Hep3B cells. Format: functional, Hep 3B2.
Data set [14] in a line: Growth inhibition of human RPTEC cells. Format: cell-based.
Data set [15] in a line: Growth inhibition of human HAoSMC cells. Format: cell-based.
Data set [16] concerns the target Serine/threonine-protein kinase Chk2 (Homo sapiens, UniProt O96017). Put plainly: Inhibition of CHK2 (unknown origin) assessed as [33P] incorporation in substrate by TopCount microplate scintillation counting analysis.
For a further data set, the target named is Aurora kinase B (Homo sapiens, UniProt Q96GD4). As to the kind of experiment: Inhibition of aurora B (unknown origin) assessed as [33P] incorporation in substrate by TopCount microplate scintillation counting analysis.
Aurora kinase B, sequence (Q96GD4 whole entry, canonical isoform): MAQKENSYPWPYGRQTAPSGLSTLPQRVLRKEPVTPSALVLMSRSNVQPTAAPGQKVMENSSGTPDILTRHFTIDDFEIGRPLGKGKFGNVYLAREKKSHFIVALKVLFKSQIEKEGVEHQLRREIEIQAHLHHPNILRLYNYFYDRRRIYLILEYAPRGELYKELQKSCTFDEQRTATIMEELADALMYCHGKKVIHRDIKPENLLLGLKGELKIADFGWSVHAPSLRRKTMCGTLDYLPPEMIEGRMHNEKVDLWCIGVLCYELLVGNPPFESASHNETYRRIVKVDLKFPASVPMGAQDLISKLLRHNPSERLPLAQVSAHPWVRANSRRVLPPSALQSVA
Data set [17] has as its target Phosphatidylinositol 4,5-bisphosphate 3-kinase catalytic subunit alpha isoform (Homo sapiens, UniProt P42336). Put plainly: Inhibition of PI3K alpha (unknown origin) assessed as [33P] incorporation in substrate by TopCount microplate scintillation counting analysis.
Data set [18] concerns the target Platelet-derived growth factor receptor beta (Homo sapiens, UniProt P09619). As to the kind of experiment: Inhibition of PDGFR-beta (unknown origin) assessed as [33P] incorporation in substrate by TopCount microplate scintillation counting analysis.
In data set [19] the target is RAF proto-oncogene serine/threonine-protein kinase (Homo sapiens, UniProt P04049). As to the kind of experiment: Inhibition of C-Raf (unknown origin) assessed as [33P] incorporation in substrate by TopCount microplate scintillation counting analysis.
RAF proto-oncogene serine/threonine-protein kinase, sequence (P04049 whole entry): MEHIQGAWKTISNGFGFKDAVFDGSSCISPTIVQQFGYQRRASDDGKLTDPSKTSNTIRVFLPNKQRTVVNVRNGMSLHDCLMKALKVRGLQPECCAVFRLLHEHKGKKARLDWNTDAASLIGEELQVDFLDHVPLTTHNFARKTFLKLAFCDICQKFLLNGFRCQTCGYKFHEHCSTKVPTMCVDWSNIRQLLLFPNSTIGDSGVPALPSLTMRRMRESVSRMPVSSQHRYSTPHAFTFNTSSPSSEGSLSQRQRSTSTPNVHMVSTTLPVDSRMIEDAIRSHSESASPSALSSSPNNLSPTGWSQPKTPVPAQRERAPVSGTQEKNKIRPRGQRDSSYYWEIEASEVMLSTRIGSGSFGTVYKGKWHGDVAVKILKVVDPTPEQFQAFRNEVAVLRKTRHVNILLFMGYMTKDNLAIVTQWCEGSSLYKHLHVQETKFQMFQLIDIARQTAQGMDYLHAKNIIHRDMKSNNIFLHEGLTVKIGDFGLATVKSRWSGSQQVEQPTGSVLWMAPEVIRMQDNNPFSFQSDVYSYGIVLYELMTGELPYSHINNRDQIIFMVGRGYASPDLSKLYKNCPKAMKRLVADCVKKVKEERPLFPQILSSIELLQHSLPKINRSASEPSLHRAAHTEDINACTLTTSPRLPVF
The target in data set [20] is Receptor-type tyrosine-protein kinase FLT3 (Homo sapiens, UniProt P36888). As to the kind of experiment: Inhibition of FLT3 (unknown origin) assessed as [33P] incorporation in substrate by TopCount microplate scintillation counting analysis.
Receptor-type tyrosine-protein kinase FLT3, sequence (P36888 whole entry): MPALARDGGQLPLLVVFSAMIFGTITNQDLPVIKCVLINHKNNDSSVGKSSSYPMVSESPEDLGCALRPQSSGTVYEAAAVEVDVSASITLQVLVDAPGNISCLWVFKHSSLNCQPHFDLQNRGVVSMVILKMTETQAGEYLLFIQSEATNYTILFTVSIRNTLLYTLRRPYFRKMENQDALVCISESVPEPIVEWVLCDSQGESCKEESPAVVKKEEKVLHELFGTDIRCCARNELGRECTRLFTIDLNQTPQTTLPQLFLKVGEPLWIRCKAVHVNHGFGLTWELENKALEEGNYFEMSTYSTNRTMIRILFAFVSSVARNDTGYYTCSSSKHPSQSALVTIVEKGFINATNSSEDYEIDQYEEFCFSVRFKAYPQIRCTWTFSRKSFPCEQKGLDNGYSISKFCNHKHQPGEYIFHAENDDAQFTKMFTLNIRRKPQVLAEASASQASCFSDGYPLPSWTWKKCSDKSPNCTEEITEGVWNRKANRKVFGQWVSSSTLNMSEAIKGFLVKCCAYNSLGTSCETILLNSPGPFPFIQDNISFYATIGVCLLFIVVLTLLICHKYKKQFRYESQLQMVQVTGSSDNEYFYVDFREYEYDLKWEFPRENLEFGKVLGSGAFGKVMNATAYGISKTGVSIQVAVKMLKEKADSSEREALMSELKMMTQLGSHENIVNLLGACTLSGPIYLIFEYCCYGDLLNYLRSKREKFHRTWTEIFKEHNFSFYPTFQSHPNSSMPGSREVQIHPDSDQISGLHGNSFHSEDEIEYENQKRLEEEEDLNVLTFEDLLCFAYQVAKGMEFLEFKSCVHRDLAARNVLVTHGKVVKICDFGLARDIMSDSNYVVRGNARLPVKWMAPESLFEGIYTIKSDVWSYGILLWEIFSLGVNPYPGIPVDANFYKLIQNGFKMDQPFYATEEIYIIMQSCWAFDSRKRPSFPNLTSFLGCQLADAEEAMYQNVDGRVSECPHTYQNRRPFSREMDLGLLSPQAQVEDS
Data set [21] concerns the target Hepatocyte growth factor receptor (Homo sapiens, UniProt P08581). Put plainly: Inhibition of MET (unknown origin) assessed as [33P] incorporation in substrate by TopCount microplate scintillation counting analysis.

Each structure is given as a SMILES string. The source made the active and inactive calls. The rule behind the calls is not given here.

Serine/threonine-protein kinase Chk2, sequence (O96017 whole entry): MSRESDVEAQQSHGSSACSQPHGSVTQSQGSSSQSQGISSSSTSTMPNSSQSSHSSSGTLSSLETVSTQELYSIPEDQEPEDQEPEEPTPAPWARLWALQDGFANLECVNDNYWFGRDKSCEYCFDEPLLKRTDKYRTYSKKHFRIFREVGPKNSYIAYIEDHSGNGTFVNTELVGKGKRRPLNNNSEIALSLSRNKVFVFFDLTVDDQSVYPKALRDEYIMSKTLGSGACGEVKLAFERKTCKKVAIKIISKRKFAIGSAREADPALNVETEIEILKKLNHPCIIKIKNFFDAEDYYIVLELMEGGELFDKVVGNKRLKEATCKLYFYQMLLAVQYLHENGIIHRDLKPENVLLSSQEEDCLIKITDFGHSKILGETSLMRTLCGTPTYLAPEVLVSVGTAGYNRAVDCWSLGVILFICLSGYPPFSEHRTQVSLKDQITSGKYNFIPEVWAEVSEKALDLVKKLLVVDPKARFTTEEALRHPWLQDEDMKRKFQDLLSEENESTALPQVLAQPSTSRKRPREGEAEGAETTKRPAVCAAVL
Hepatocyte growth factor receptor, sequence (P08581 whole entry): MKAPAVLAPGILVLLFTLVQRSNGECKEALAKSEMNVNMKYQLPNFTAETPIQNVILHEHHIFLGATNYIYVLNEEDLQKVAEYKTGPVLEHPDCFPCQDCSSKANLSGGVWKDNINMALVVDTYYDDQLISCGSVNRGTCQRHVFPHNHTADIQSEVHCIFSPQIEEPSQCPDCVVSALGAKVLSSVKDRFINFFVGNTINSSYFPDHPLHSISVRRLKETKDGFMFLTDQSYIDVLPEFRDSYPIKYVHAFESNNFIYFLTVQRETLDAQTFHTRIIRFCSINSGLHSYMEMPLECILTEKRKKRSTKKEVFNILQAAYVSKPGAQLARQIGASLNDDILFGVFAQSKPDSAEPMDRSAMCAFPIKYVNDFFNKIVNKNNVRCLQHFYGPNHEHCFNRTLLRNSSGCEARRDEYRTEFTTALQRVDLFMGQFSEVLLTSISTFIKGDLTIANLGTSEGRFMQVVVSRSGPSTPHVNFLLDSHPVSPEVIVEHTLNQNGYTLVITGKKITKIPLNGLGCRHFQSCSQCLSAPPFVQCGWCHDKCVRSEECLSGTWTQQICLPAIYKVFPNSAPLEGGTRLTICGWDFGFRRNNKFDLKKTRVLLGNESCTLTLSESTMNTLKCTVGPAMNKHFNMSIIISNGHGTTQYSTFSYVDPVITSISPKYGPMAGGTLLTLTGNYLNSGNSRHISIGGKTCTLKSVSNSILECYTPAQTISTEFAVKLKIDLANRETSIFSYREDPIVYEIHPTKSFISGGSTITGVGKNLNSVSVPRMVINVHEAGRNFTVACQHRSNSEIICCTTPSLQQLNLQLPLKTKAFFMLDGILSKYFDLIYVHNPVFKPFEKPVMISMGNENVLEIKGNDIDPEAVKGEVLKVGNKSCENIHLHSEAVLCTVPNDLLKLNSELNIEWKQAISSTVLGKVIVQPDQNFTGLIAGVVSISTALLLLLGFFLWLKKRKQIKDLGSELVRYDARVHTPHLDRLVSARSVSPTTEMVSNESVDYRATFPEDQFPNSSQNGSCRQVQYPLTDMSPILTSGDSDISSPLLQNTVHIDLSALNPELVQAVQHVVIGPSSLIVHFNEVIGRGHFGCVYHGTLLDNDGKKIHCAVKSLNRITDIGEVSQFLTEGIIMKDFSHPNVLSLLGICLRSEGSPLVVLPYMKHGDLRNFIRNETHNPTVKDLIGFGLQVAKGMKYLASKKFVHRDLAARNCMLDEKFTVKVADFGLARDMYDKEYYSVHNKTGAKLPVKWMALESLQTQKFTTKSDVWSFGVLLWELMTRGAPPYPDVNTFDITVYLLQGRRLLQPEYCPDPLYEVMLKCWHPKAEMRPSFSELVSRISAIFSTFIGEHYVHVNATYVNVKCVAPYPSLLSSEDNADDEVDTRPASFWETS
Platelet-derived growth factor receptor beta, sequence (P09619 whole entry): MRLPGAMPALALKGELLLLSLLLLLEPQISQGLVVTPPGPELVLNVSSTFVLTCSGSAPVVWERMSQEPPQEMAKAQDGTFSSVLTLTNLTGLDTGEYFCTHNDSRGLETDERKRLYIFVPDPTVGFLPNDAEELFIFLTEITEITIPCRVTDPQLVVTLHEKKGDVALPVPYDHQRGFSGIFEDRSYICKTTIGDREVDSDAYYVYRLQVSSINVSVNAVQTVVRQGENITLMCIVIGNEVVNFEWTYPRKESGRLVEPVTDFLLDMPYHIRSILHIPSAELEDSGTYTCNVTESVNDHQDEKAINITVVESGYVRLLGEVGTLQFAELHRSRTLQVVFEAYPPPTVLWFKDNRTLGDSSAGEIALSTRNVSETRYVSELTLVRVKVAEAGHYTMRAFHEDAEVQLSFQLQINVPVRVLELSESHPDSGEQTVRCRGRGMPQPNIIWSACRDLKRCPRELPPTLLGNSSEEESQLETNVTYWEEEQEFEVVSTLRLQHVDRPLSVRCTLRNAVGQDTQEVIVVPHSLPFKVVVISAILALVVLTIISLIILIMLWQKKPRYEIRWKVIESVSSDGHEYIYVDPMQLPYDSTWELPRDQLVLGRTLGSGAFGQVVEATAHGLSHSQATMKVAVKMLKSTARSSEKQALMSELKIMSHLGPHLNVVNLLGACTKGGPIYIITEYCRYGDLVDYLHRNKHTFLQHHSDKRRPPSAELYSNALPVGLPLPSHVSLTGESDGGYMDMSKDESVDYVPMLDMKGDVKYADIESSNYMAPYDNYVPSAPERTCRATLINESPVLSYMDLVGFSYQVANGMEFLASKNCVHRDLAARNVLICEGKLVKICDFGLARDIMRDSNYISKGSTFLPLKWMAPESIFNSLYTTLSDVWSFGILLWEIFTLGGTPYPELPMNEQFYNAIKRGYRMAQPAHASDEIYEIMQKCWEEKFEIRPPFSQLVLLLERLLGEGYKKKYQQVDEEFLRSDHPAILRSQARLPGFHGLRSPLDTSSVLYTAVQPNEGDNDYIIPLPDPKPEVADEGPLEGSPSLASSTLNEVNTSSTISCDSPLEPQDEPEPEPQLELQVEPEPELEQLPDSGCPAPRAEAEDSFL

For the compound `COc1ccc(Oc2cc(C)c(-c3csc(NC(=O)c4ccnc(F)c4)n3)c(C)c2)cc1`, the IC50 was 0.0427 µM in the data set with HeLa [1]; above 10 µM in [16]; above 10 µM at Aurora kinase B; above 10 µM in [17]; above 10 µM in data set [18]; above 10 µM in data set [19]. The IC50 in data set [20] and in data set [21] was above 10 µM in each case. For the same compound, the exposure (AUC) in data set [2] turned out to be 64.9 µM·h. Further, the bioavailability in data set [3] stood at 4.6%. Further, the half-life at 1 µM in data set [4] is 5.67 h. Further, the T/C in the data set on MDA-MB-231 was found to be 32%. The inhibition result in data set [5], in [7] and in data set [9] was “Active” in each case. Moreover, the Activity entry (in data set [6]; in the data set with MDA-MB-468 [10]) was “Dose-dependent effect” throughout. In addition, the outcome (in [8]; in the data set with HeLa [11]) was Active. Also, the GI50 in the data set with HCT-116 is 0.0341 µM; with MDA-MB-468 [12], 0.0296 µM; in data set [13], 0.0683 µM; in [14], above 9 µM; in [15], above 9 µM.
